# Test results taken from ChEMBL document CHEMBL5038582, “Adamantyl Isothiocyanates as Mutant p53 Rescuing Agents and Their Structure-Activity Relationships” (J Med Chem, 2021).
# Activity calls are given as the source filed them. No cut-off for these calls is given here.
# What was measured:
# MDA-MB-231 [1] = assay: Antiproliferative activity against human MDA-MB-231 cells expressing p53 R280K mutant assessed as inhibition of cell growth at 10 to 50 uM incubated for 24 to 72 hrs by WST-1 assay; type: functional, cell-based; details: dose 10-50 µM, time 24-72 hrs
# Summary of the method: (§1)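 WST-1 proliferation assay. Compound diluted in DMSO so that 10 μl of stock in 1 ml of cells (40,000 cells/ml) gives the test concentration at 1% DMSO. Cells plated at 4,000/well in duplicate and incubated at 37 °C for 24 h or 72 h. Result given as % of the 1% DMSO control.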
# MCF7 [2] = assay: Antiproliferative activity against human MCF7 cells expressing WT p53 assessed as inhibition of cell growth at 10 to 50 uM incubated for 24 to 72 hrs by WST-1 assay; type: functional, cell-based; details: dose 10-50 µM, time 24-72 hrs; summary of the method: as §1
# MDA-MB-231 [3] = assay: Induction of apoptosis in human MDA-MB-231 cells expressing p53 R280K mutant assessed increase in number of Annexin-V stained cells at 6 to 12 uM incubated for 24 hrs by AnnexinV-FITC and PI staining based flow cytometry; type: functional, cell-based; details: dose 6-12 µM
# Summary of the method: (§2)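 24 h treatment, DMSO control. Cells scraped, washed in PBS, then given fluorochrome-conjugated Annexin V for 15 min at RT in the dark, followed by PI (0.1 µg/ml) in binding buffer. Read by flow cytometry on LSRFortessa. Annexin V-positive cells expressed relative to the DMSO control.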
# MCF7 [4] = assay: Induction of apoptosis in human MCF-7 cells expressing wild type p53 assessed increase in number of Annexin-V stained cells at 6 to 12 uM incubated for 24 hrs by AnnexinV-FITC and PI staining based flow cytometry; type: functional, cell-based; details: dose 6-12 µM; summary of the method: as §2
# MDA-MB-468 [5] = assay: Induction of apoptosis in human MDA-MB-468 cells expressing p53 R273H mutant assessed increase in number of Annexin-V stained cells at 6 to 12 uM incubated for 24 hrs by AnnexinV-FITC and PI staining based flow cytometry; type: functional, cell-based; details: dose 6-12 µM; summary of the method: as §2
# MDA-MB-468 [6] = assay: Downregulation of p53 R273H mutant expression in human MDA-MB-468 cells at 6 to 12 uM measured after 24 hrs by immunoblot analysis; type: functional, cell-based; details: dose 6-12 µM
# Summary of the method: (§3)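 24 h exposure to 6 or 12 μM, DMSO control. Lysis in Tris pH 8.0/NaCl/glycerol/NP-40/EDTA buffer with protease inhibitors. 20 µg (MDA-MB-231, MDA-MB-468) or 50 µg (MCF-7) of lysate run on 4-12% SDS-PAGE. Blot probed with p53 DO-1, GAPDH used for reprobe/loading. Triplicate experiments.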
# MCF7 [7] = assay: Downregulation of p53 expression in human MCF7 cells at 6 to 12 uM measured after 24 hrs by immunoblot analysis; type: functional, cell-based; details: dose 6-12 µM; summary of the method: as §3
# [8] = Octanol-water partition coefficient, logP of the compound by HPLC-MS analysis; type: physicochemical; details: for logP: 18 h
# Summary of the method: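 Compound (10 µL of 10 mM DMSO stock) added to 0.5 mL octanol plus 0.5 mL sodium phosphate buffer pH 7.4. Stirred 18 h, centrifuged 2 h at 3600 rpm. Concentration in each phase measured by LC-MS on a C18 column.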
# MDA-MB-468 [9] = assay: Antiproliferative activity against human MDA-MB-468 cells expressing p53 R273H mutant assessed as inhibition of cell growth at 10 to 50 uM incubated for 24 to 72 hrs by WST-1 assay; type: functional, cell-based; details: dose 10-50 µM, time 24-72 hrs; summary of the method: as §1
# MDA-MB-231 [10] = assay: Downregulation of p53 R280K mutant expression in human MDA-MB-231 cells at 6 to 12 uM measured after 24 hrs by immunoblot analysis; details: dose 6-12 µM
# MDA-MB-231 [11] = assay: Induction of apoptosis in human MDA-MB-231 cells expressing p53 R280K mutant assessed as decrease in level of uncleaved caspase 3 level at 6 to 12 uM measured after 24 hrs by western blotting analysis; type: functional, cell-based; details: dose 6-12 µM
# Summary of the method: (§4)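 Cells treated with DMSO or compound at 6 or 12 µM for 24 h, then lysed in Tris-Cl pH 8.0/NaCl/glycerol/NP-40/EDTA buffer with protease inhibitors. 100 µg lysate resolved on 4-12% SDS-PAGE and blotted to PVDF. Probed with anti-PARP or anti-caspase 3, then HRP secondary and ECL. GAPDH reprobe as control.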
# MDA-MB-468 [12] = assay: Induction of apoptosis in human MDA-MB-468 cells expressing p53 R273H mutant assessed as decrease in level of uncleaved caspase 3 level at 6 to 12 uM measured after 24 hrs by western blotting analysis; type: functional, cell-based; details: dose 6-12 µM; summary of the method: as §4
# MCF7 [13] = assay: Induction of apoptosis in human MCF7 cells expressing wild type p53 assessed as decrease in level of uncleaved PARP1 level at 6 to 12 uM measured after 24 hrs by western blotting analysis; type: functional, cell-based; details: dose 6-12 µM; summary of the method: as §4
# MCF7 [14] = assay: Induction of apoptosis in human MCF7 cells expressing wild type p53 assessed as increase in cleaved PARP1 level at 6 to 12 uM measured after 24 hrs by western blotting analysis; type: functional, cell-based; details: dose 6-12 µM; summary of the method: as §4
# MDA-MB-231 [15] = assay: Induction of apoptosis in human MDA-MB-231 cells expressing p53 R280K mutant assessed as increase in level of cleaved PARP1 level at 6 to 12 uM measured after 24 hrs by western blotting analysis; type: functional, cell-based; details: dose 6-12 µM; summary of the method: as §4
# MDA-MB-468 [16] = assay: Induction of apoptosis in human MDA-MB-468 cells expressing p53 R273H mutant assessed as increase in level of cleaved PARP1 level at 6 to 12 uM measured after 24 hrs by western blotting analysis; type: functional, cell-based; details: dose 6-12 µM; summary of the method: as §4
# MCF7 [17] = assay: Upregulation of p53 expression in human MCF7 cells at 6 to 12 uM measured after 24 hrs by immunoblot analysis; type: functional, cell-based; details: dose 6-12 µM
# Summary of the method: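 Cells treated with DMSO or compound at 6 or 12 µM for 24 h and lysed. 50 µg MCF-7 lysate resolved by SDS-PAGE and probed with p53 DO-1 antibody. Reprobed with anti-GAPDH as loading control. Run in triplicate.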
# MDA-MB-231 [18] = assay: Antiproliferative activity against human MDA-MB-231cells expressing p53 R280K mutant assessed as inhibition of cell growth at 10 to 50 uM incubated for 24 hrs by WST-1 assay; type: functional, cell-based; details: dose 10-50 µM; summary of the method: as §1
# MDA-MB-231 [19] = assay: Antiproliferative activity against human MDA-MB-231 cells expressing p53 R280K mutant assessed as inhibition of cell growth incubated for 24 hrs by WST-1 assay; type: functional, cell-based; details: MDA-MB-231, 24 h
# Summary of the method: (§5)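 WST-1 proliferation assay. Compound diluted in DMSO and added to cells at 1% DMSO final. 4,000 cells/well in duplicate; DMSO-only wells as control, cell-free medium wells for background.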
# MDA-MB-231 [20] = assay: Antiproliferative activity against human MDA-MB-231 cells expressing p53 R280K mutant assessed as inhibition of cell growth incubated for 72 hrs by WST-1 assay; type: functional, cell-based; details: MDA-MB-231, 72 h; summary of the method: as §5
# MDA-MB-231 [21] = assay: Induction of apoptosis in human MDA-MB-231 cells expressing p53 R280K mutant assessed fold increase in number of Annexin-V stained cells at 6 to 12 uM incubated for 24 hrs by AnnexinV-FITC and PI staining based flow cytometry relative to control; type: functional; details: dose 6-12 µM; summary of the method: as §2
# MDA-MB-468 [22] = assay: Induction of apoptosis in human MDA-MB-468 cells expressing p53 R273H mutant assessed fold increase in number of Annexin-V stained cells at 6 to 12 uM incubated for 24 hrs by AnnexinV-FITC and PI staining based flow cytometry relative to control; type: functional; details: dose 6-12 µM; summary of the method: as §2
# MDA-MB-231 [23] = assay: Antiproliferative activity against human MDA-MB-231 cells expressing p53 R280K mutant assessed as inhibition of cell growth at 24 to 48 uM incubated for 72 hrs by WST-1 assay; type: functional; details: dose 24-48 µM; summary of the method: as §1
structure (smiles),measurement,setting,value
O=C1CNC(=S)N1CCC12CC3CC(CC(C3)C1)C2,Activity,MDA-MB-231 [1],inactive
same,Activity,MCF7 [2],inactive
same,Activity,MDA-MB-231 [3],inactive
same,Activity,MCF7 [4],inactive
same,Activity,MDA-MB-468 [5],inactive
same,inhibition,MDA-MB-468 [6],inactive
same,inhibition,MCF7 [7],inactive
same,logP at 18 h,[8],3.73
same,Activity,MDA-MB-468 [9],inactive
same,p53 R280K downregulation (active/not active),MDA-MB-231 [10],inactive
S=C=NC1C2CC3CC(C2)CC1C3 (stereo not drawn),Activity,MDA-MB-231 [1],inactive
CC(C)(COC12CC3CC(CC(C3)C1)C2)N=C=S,Activity,MDA-MB-231 [1],inactive
S=C=NCCc1ccccc1,Activity,MDA-MB-231 [1],Active
same,Activity,MCF7 [2],Active
same,Activity,MDA-MB-231 [11],Active
same,Activity,MDA-MB-468 [12],Active
same,Activity,MCF7 [13],Active
same,Activity,MCF7 [14],Active
same,inhibition,MDA-MB-468 [6],Active
same,Activity,MDA-MB-231 [15],Active
same,Activity,MDA-MB-468 [16],Active
same,Activity,MCF7 [17],Active
same,p53 R280K downregulation (active/not active),MDA-MB-231 [10],Active
S=C=Nc1ccc(C23CC4CC(CC(C4)C2)C3)cc1,Activity,MDA-MB-231 [18],Dose-Dependent Effect
same,logP,[8],6.34
CC12CC3CC(C)(C1)CC(N=C=S)(C3)C2,Activity,MDA-MB-231 [1],inactive
S=C=NCCC12CC3CC(CC(C3)C1)C2,IC50,MDA-MB-231 [19],24 µM
same,IC50,MDA-MB-231 [20],12 µM
same,Activity,MDA-MB-231 [18],Dose-Dependent Effect
same,Activity,MCF7 [2],inactive
same,fold change (FC),MDA-MB-231 [21],2
same,fold change (FC),MDA-MB-468 [22],2
same,Activity,MCF7 [4],inactive
same,inhibition,MDA-MB-468 [6],Active
same,inhibition,MCF7 [7],inactive
same,p53 R280K downregulation (active/not active),MDA-MB-231 [10],Active
S=C=NCCOC12CC3CC(CC(C3)C1)C2,Activity,MDA-MB-231 [1],inactive
same,logP at 18 h,[8],3.73
CC(N=C=S)C12CC3CC(CC(C3)C1)C2 (stereo not drawn),Activity,MDA-MB-231 [1],inactive
O=C(CC12CC3CC(CC(C3)C1)C2)N=C=S,Activity,MDA-MB-231 [1],inactive
same,logP,[8],3.73
C1C2CC3CC1CC(C2)C3,Activity,MDA-MB-231 [1],inactive
same,Activity,MCF7 [2],inactive
same,Activity,MDA-MB-468 [9],inactive
CCCC(CN=C=S)C1C2CC3CC(C2)CC1C3 (stereo not drawn),Activity,MDA-MB-231 [1],inactive
same,logP,[8],6.77
S=C=NC12CC3CC(CC(C3)C1)C2,Activity,MDA-MB-231 [1],inactive
same,Activity,MDA-MB-231 [3],inactive
same,Activity,MCF7 [4],inactive
same,Activity,MDA-MB-468 [5],inactive
same,inhibition,MDA-MB-468 [6],inactive
same,inhibition,MCF7 [7],inactive
same,p53 R280K downregulation (active/not active),MDA-MB-231 [10],inactive
S=C=NCC12CC3CC(CC(C3)C1)C2,IC50,MDA-MB-231 [19],24 µM
same,inhibition (INH),MDA-MB-231 [23],50%
same,Activity,MDA-MB-231 [18],Dose-Dependent Effect
same,Activity,MCF7 [2],Active
same,fold change (FC),MDA-MB-231 [21],2
same,fold change (FC),MDA-MB-468 [22],2
same,Activity,MCF7 [4],inactive
same,inhibition,MDA-MB-468 [6],Active
same,inhibition,MCF7 [7],inactive
same,p53 R280K downregulation (active/not active),MDA-MB-231 [10],Active
